Columns and labels:
Rattus norvegicus [1] = assay: Inhibition of PGF2-alpha formation in ip dosed rat serum after 1 hr by radioimmunoassay; assay type: functional
Summary of the method: (§1)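 Male rats, about 200 g, five per group, dosed at various levels ip or orally by intubation. Killed 1 h later and serum prepared. Serum extracted with ethyl acetate, extract evaporated under nitrogen, then assayed by radioimmunoassay using rabbit antibodies raised to PGF2α.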

Rattus norvegicus [2] = assay: Inhibition of PGF2-alpha formation in po dosed rat serum after 1 hr by radioimmunoassay; assay type: functional; summary of the method: as §1
Platelet [3] = assay: Inhibition of collagen-induced platelet aggregation in human platelet-rich plasma after 5 mins; assay type: functional
Summary of the method: (§2)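 Human PRP from centrifugation (180g, 15 min, room temperature); PPP from spinning PRP at 1000g for 2 min. 1 mL PRP stirred at 1000 rpm at 37 °C in a densitometer. Compounds added in physiological saline at various concentrations and incubated 5 min. Aggregation then triggered with ADP, epinephrine hydrochloride or human mammary-gland collagen. IC50 extrapolated from % inhibition vs log concentration.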

Platelet [4] = assay: Inhibition of ADP-induced platelet aggregation in human platelet-rich plasma after 5 mins; assay type: functional; summary of the method: as §2
Platelet [5] = assay: Inhibition of epinephrine hydrochloride-induced platelet aggregation in human platelet-rich plasma after 5 mins; assay type: functional; summary of the method: as §2
Mus musculus = assay: Inhibition of arachidonic acid-induced diarrhea in po dosed mouse treated for 1 hr prior to arachidonic acid-challenge measured after 30 mins; assay type: functional
Summary of the method: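 Male mice, 18-20 g, given compound orally 1 h before arachidonic acid 4 mg/kg ip. Diarrhea scored 0-4 on paper towels by pellet softness and wet ring.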

Rattus norvegicus [6] = assay: Toxicity in po dosed rat assessed as gastric ulcer incidence after 4 hrs; assay type: organism-based, Stomach; conditions: in vivo
Summary of the method: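 Male rats fasted 18 h with water ad libitum. Dosed orally 4 h before autopsy. Stomachs opened along the lesser curvature, everted, rinsed in saline and examined for focal petechiae.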

[7] = target: prostaglandin G/H synthase 1 (Bos taurus) (UniProt O62664); assay: Inhibition of prostaglandin synthetase (bovine) using arachidonic acid as substrate preincubated for 10 mins followed by substrate addition
[8] = Toxicity in po dosed mouse; assay type: organism-based; conditions: in vivo
Summary of the method: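 Acute oral (single-dose) administration to mice; the endpoint was the LD50 in mg/kg.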

[9] = Toxicity in po dosed mouse treated for 14 days; assay type: organism-based; conditions: in vivo
Rattus norvegicus [10] = organism: Rattus norvegicus; assay: Toxicity in rat assessed as systemic antiinflammatory activity; assay type: organism-based; conditions: in vivo
Rattus norvegicus [11] = organism: Rattus norvegicus; assay: Toxicity in rat assessed as systemic analgesic activity; assay type: organism-based; conditions: in vivo
[12] = target: prostaglandin G/H synthase 1 (Bos taurus) (UniProt O62664); assay: Ratio of indomethacin IC50 to compound IC50 for prostaglandin synthetase (bovine)
[13] = Homo sapiens, Platelet, Plasma, 5 min, read-out: IC50

Row | SMILES | ED50 (Rattus norvegicus [1]) [mg/kg] | ED50 (Rattus norvegicus [2]) [mg/kg] | IC50 (Platelet [3]) [µM] | IC50 (Platelet [4]) [µM] | IC50 (Platelet [5]; platelet) [µM] | ED50 (Mus musculus) [mg/kg] | ED50 (Rattus norvegicus [6]) [mg/kg] | IC50 (Platelet [5]; [13]) [µM] | IC50 [7] [µM] | LD50 [8] [mg/kg] | LD50 at 336 h [9] [mg/kg] | Activity (Rattus norvegicus [10]) | Activity (Rattus norvegicus [11]) | Ratio IC50 [12]
1 | CC(=O)Oc1ccccc1C(=O)O [ASPIRIN] | 10 | 6.7 | 31 | 25 | 18 | 1.3 | 49 | – | – | – | – | – | – | –
2 | COc1ccc2c(c1)c(CC(=O)O)c(C)n2C(=O)c1ccc(Cl)cc1 [INDOMETHACIN] | < 1 | < 1 | 2.8 | 0.1 | – | 0.8 | 3 | 3.2 | – | – | – | – | – | –
3 | NC(=O)c1[nH]c2ccc(C(O)(C(F)(F)F)C(F)(F)F)cc2c1-c1ccccc1 | – | – | – | – | – | – | – | – | 7 | – | – | – | – | –
4 | N#Cc1[nH]c2ccc(C(O)(C(F)(F)F)C(F)(F)F)cc2c1-c1ccccc1 | 15 | 28 | 4.2 | 7.3 | – | 5 | > 250 | 34 | 0.5 | > 1000 | > 1000 | Non-toxic | Non-toxic | 2
